Measurements from ChEMBL document CHEMBL4400549, “DPD-Inspired Discovery of Novel LsrK Kinase Inhibitors: An Opportunity To Fight Antimicrobial Resistance” (J Med Chem, 2019).

These compounds were tested against Glycerol kinase (Escherichia coli (strain K12)) (UniProt P0A6F3) (assay: Inhibition of Escherichia coli K12 glycerokinase at 25 to 500 uM using glycerol as substrate after 15 mins by Kinase Glo luminescence assay). Conditions: Escherichia coli K-12.
In short: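 E. coli glycerokinase 0.3 U/mL with 300 µM glycerol, then 100 µM ATP; run as the LsrK protocol (triethanolamine pH 7.4 buffer, 15 min incubation, Kinase Glo luminescence read after 30 min).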

Sequence of Glycerol kinase (Escherichia coli (strain K12)) (P0A6F3 whole entry): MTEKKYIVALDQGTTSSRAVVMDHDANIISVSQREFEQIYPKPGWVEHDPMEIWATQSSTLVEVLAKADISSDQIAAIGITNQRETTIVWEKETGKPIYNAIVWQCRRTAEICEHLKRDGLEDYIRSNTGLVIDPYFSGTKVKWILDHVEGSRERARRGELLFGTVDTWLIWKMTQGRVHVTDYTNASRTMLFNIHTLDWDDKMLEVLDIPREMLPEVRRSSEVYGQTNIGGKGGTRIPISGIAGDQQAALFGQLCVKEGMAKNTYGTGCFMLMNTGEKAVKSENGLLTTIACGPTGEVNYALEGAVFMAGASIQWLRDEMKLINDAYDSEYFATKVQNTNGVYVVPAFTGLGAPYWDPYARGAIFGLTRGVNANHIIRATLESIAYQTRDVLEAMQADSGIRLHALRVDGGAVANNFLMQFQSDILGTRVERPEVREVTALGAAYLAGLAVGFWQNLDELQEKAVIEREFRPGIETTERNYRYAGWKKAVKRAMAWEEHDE

| SMILES | inhibition |
| --- | --- |
| c1coc(-c2cc(C3COC4(CCCCC4)O3)[nH]n2)c1 (stereo not given) | Dose-dependent effect |
| Cn1nc(-c2ccco2)cc1C1COC2(CCCCC2)O1 (stereo not given) | Dose-dependent effect |

These compounds were tested against T1, Autoinducer-2 kinase (Salmonella typhimurium (strain LT2 / SGSC1412 / ATCC 700720)) (UniProt Q8ZKQ6) (assay: Inhibition of Salmonella typhimurium LsrK expressed in Escherichia coli MET1158 at 200 uM using (S)-DPD as substrate after 15 mins by Kinase Glo luminescence assay relative to control). Conditions: Salmonella enterica subsp. enterica serovar Typhimurium.
T1 sequence (whole entry): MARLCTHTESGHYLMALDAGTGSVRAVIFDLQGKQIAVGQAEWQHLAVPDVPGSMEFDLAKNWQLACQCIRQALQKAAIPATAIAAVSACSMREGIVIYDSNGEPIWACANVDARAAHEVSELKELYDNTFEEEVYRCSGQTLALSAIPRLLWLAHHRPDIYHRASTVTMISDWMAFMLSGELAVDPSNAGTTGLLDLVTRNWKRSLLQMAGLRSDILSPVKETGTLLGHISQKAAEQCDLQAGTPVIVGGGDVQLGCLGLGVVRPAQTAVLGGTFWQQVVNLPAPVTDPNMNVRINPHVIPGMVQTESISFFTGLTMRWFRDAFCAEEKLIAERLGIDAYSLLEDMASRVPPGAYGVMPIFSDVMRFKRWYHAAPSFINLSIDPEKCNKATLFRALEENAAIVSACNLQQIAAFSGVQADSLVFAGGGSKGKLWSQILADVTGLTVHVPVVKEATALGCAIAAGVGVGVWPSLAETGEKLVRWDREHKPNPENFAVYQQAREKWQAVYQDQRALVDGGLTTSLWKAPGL
In short: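 Compound at 200 µM in triplicate with 300 nM LsrK, 300 µM (S)-DPD and 100 µM ATP in 25 mM triethanolamine pH 7.4, 200 µM MgCl2, 0.1 mg/mL BSA; 15 min incubation, then Kinase Glo reagent; luminescence read after 30 min; percent inhibition.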

| SMILES | inhibition [%] |
| --- | --- |
| Cc1nc(C2CC2)cc(C2COC3(CCCCC3)O2)c1C(=O)O (stereo not given) | 6.26 |
| c1ccc(-c2nc(C3CC3)cc(C3COC4(CCCCC4)O3)n2)cc1 (stereo not given) | 0.76 |
| c1ccc(-c2cc(C3COC4(CCCCC4)O3)n(C3CCCC3)n2)cc1 (stereo not given) | 0 |
| OCC(O)c1cc2ccccc2cn1 (stereo not given) | 0.48 |
| c1c(C2CCCC2)n[nH]c1C1COC2(CCCCC2)O1 (stereo not given) | 0 |
| OCC(O)c1cc(-c2cccs2)nc(-c2cccc(F)c2)n1 (stereo not given) | 19.8 |
| CCn1nc(-c2ccccc2)cc1C1COC2(CCCCC2)O1 (stereo not given) | 0 |
| Cc1nc(C2CC2)cc(C(O)CO)c1C(=O)O (stereo not given) | 1.33 |
| OCC(O)c1cc(C2CC2)n[nH]1 (stereo not given) | 0 |
| Cn1nc(C23CC4CC(CC(C4)C2)C3)cc1C1COC2(CCCCC2)O1 (stereo not given) | 0 |
| OCC(O)c1cc(-c2cccs2)n[nH]1 (stereo not given) | 0 |
| c1c(C2CC2)n[nH]c1C1COC2(CCCCC2)O1 (stereo not given) | 1.47 |
| OCC(O)c1cc2ccoc2cn1 (stereo not given) | 2.07 |
| Cn1nc(C2CCCC2)cc1C1COC2(CCCCC2)O1 (stereo not given) | 0 |
| Cn1nc(-c2cc(F)cc(Cl)c2)cc1C1COC2(CCCCC2)O1 (stereo not given) | 4.42 |
| c1ccc(-c2cc(C3COC4(CCCCC4)O3)nc(C3CC3)n2)cc1 (stereo not given) | 15.2 |
| CCCc1nc(-c2cccs2)cc(C(O)CO)n1 (stereo not given) | 47.8 |
| c1ccc(-c2cc(C3COC4(CCCCC4)O3)n(C3CC3)n2)cc1 (stereo not given) | 0 |
| Fc1cccc(-c2nc(-c3cccs3)cc(C3COC4(CCCCC4)O3)n2)c1 (stereo not given) | 0.2 |
| Cn1nc(-c2cccc(C#N)c2)cc1C1COC2(CCCCC2)O1 (stereo not given) | 0 |
| c1cc2cc(C3COC4(CCCCC4)O3)ncc2s1 (stereo not given) | 11.1 |
| CCCc1nc(-c2cccs2)cc(C2COC3(CCCCC3)O2)n1 (stereo not given) | 0.96 |
| N#CCCn1nc(-c2ccccc2)cc1C1COC2(CCCCC2)O1 (stereo not given) | 0 |
| c1coc(-c2cc(C3COC4(CCCCC4)O3)[nH]n2)c1 (stereo not given) | 43.5 |
| Cn1nc(-c2ccon2)cc1C1COC2(CCCCC2)O1 (stereo not given) | 9.83 |
| Cn1nc(C2CC2)cc1C(O)CO (stereo not given) | 0 |
| Cn1nc(C2CC2)cc1C1COC2(CCCCC2)O1 (stereo not given) | 0 |

| SMILES | inhibition [%] |
| --- | --- |
| Cn1nc(C2CCCC2)cc1C(O)CO (stereo not given) | 0 |
| OCC(O)c1cc(-c2ccccc2)nc(C2CC2)n1 (stereo not given) | 24.5 |
| c1c(C23CC4CC(CC(C4)C2)C3)n[nH]c1C1COC2(CCCCC2)O1 (stereo not given) | 0 |
| OCC(O)c1cc(C23CC4CC(CC(C4)C2)C3)n[nH]1 (stereo not given) | 0 |
| c1ccc2cc(C3COC4(CCCCC4)O3)ncc2c1 (stereo not given) | 14.9 |
| OCC(O)c1cc(C2CC2)nc(-c2ccccn2)n1 (stereo not given) | 2.94 |
| Fc1cccc2cnc(C3COC4(CCCCC4)O3)cc12 (stereo not given) | 1.76 |
| Cn1nc(-c2ccccc2)cc1C1COC2(CCCC2)O1 (stereo not given) | 5.56 |
| c1ccc(-c2cc(C3COC4(CCCCC4)O3)[nH]n2)cc1 (stereo not given) | 53.6 |
| Cc1nc(-c2ccccc2)cc(C2COC3(CCCCC3)O2)n1 (stereo not given) | 9.41 |
| Cc1nc2cc(C3COC4(CCCCC4)O3)ncc2s1 (stereo not given) | 6.32 |
| Cn1nc(-c2ccco2)cc1C(O)CO (stereo not given) | 0 |
| CC(=O)N1CCC2(CC1)OCC(c1cc(-c3ccccc3)nn1C)O2 (stereo not given) | 2.07 |
| OCC(O)c1cc(-c2ccco2)n[nH]1 (stereo not given) | 0 |
| Cn1nc(-c2ccccc2)cc1C(O)CO (stereo not given) | 0 |
| Cn1nc(-c2ccccc2)cc1C1COC2(CCCCCC2)O1 (stereo not given) | 0 |
| CC(C)c1cc(C2COC3(CCCCC3)O2)n(C)n1 (stereo not given) | 0 |
| Cn1nc(-c2ccccc2)cc1C1COC2(CCCCC2)O1 (stereo not given) | 78 |
| Cc1ccc2cnc(C(O)CO)cc2c1 (stereo not given) | 0.4 |
| OCC(O)c1cc2ccsc2cn1 (stereo not given) | 0.17 |
| Cn1nc(-c2cc3ccccc3[nH]2)cc1C1COC2(CCCCC2)O1 (stereo not given) | 4.38 |
| OCC(O)c1cc2c(F)cccc2cn1 (stereo not given) | 0.65 |
| CC(C)c1cc(C(O)CO)n(C)n1 (stereo not given) | 0 |
| Cn1nc(-c2cccs2)cc1C(O)CO (stereo not given) | 0 |
| Cc1ccc2cnc(C3COC4(CCCCC4)O3)cc2c1 (stereo not given) | 1.66 |
| Cc1cc(-c2ccccc2)nn1C | 2.01 |
| Cc1nc2cnc(C(O)CO)cc2s1 (stereo not given) | 0.1 |

| SMILES | inhibition [%] |
| --- | --- |
| OCC(O)c1cc(C2CC2)nc(-c2ccccc2)n1 (stereo not given) | 21.6 |
| Cc1nc(-c2ccccc2)cc(C(O)CO)n1 (stereo not given) | 0.22 |
| c1cc2cc(C3COC4(CCCCC4)O3)ncc2o1 (stereo not given) | 5.75 |
| OCC(O)c1cc(C2CCCC2)n[nH]1 (stereo not given) | 0 |
| CN(C)c1ccc(-c2cc(C3COC4(CCCCC4)O3)n(C)n2)cc1 (stereo not given) | 0.19 |
| Oc1ccc2cc(C3COC4(CCCCC4)O3)ncc2c1 (stereo not given) | 28.6 |
| OCC(O)c1cc(-c2ccccc2)n[nH]1 (stereo not given) | 0 |
| c1csc(-c2cc(C3COC4(CCCCC4)O3)[nH]n2)c1 (stereo not given) | 26.5 |
| CC(C)c1cc(C2COC3(CCCCC3)O2)[nH]n1 (stereo not given) | 7.14 |
| Cn1nc(-c2cccnc2)cc1C1COC2(CCCCC2)O1 (stereo not given) | 4.92 |
| CC(C)n1nc(-c2ccccc2)cc1C1COC2(CCCCC2)O1 (stereo not given) | 0 |
| Cn1nc(C2CCCCC2)cc1C1COC2(CCCCC2)O1 (stereo not given) | 1.51 |
| Cn1nc(-c2cccs2)cc1C1COC2(CCCCC2)O1 (stereo not given) | 0 |
| Cn1nc(-c2ccccc2)cc1C1COC2(CCOCC2)O1 (stereo not given) | 31.1 |
| Cn1nc(-c2ccco2)cc1C1COC2(CCCCC2)O1 (stereo not given) | 51.6 |
| CC(C)c1cc(C(O)CO)[nH]n1 (stereo not given) | 0 |
| c1ccc(-c2cc(C3COC4(CCCCC4)O3)n(-c3ccccc3)n2)cc1 (stereo not given) | 0 |
| CCOC(=O)c1c(C2COC3(CCCCC3)O2)cc(C2CC2)nc1C (stereo not given) | 0.36 |
| c1ccc(-c2nc(C3CC3)cc(C3COC4(CCCCC4)O3)n2)nc1 (stereo not given) | 21.2 |
| OCC(O)c1cc2ccc(O)cc2cn1 (stereo not given) | 1.67 |
| Cc1cccc(-c2cc(C3COC4(CCCCC4)O3)n(C)n2)c1 (stereo not given) | 1.07 |
| Cc1nc(-c2ccccc2)cc(C2COC3(CCCCC3)O2)c1C(=O)O (stereo not given) | 0 |
| Cn1nc(C23CC4CC(CC(C4)C2)C3)cc1C(O)CO (stereo not given) | 0 |
| Cc1nc(-c2ccccc2)cc(C(O)CO)c1C(=O)O (stereo not given) | 0.81 |
| CCOC(=O)c1c(C2COC3(CCCCC3)O2)cc(-c2ccccc2)nc1C (stereo not given) | 0.1 |

Each compound was assayed against T2, Autoinducer-2 kinase (Salmonella typhimurium (strain LT2 / SGSC1412 / ATCC 700720), UniProt Q8ZKQ6) (assay: Inhibition of Salmonella typhimurium LsrK expressed in Escherichia coli MET1158 using (S)-DPD as substrate after 15 mins by Kinase Glo luminescence assay). Conditions: not given.
T2 sequence (Q8ZKQ6 whole entry): T1 sequence (whole entry)
Parameters: species or system Salmonella enterica subsp. enterica serovar Typhimurium
In short: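 Dose-response at 6 concentrations (25–500 µM); 300 nM LsrK, 300 µM (S)-DPD, 100 µM ATP in 25 mM triethanolamine pH 7.4, 200 µM MgCl2, 0.1 mg/mL BSA plus Triton X-100; 15 min, Kinase Glo readout after 30 min; IC50 by four-parameter logistic fit; mean ±SD of two independent experiments (n = 4).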

| SMILES | IC50 [µM] |
| --- | --- |
| c1coc(-c2cc(C3COC4(CCCCC4)O3)[nH]n2)c1 (stereo not given) | 384 |
| c1ccc(-c2cc(C3COC4(CCCCC4)O3)[nH]n2)cc1 (stereo not given) | 475 |
| Cn1nc(-c2ccccc2)cc1C1COC2(CCCCC2)O1 (stereo not given) | 119 |
| Cn1nc(-c2ccco2)cc1C1COC2(CCCCC2)O1 (stereo not given) | 284 |
